# High-throughput results deposited in PubChem by Broad Institute.
# This is a sample that favours compounds with a hit; in the whole collection about 2.2% have one here.
# PGC1a acetyl inh: inhibitors of PGC1a acetylation signal, primary screen, cell-based, U2OS, AlphaScreen, inhibitor mode | inhibition, % at 15.6 µM | 0.17% of 350,000 active | AlphaScreen anti-acetyl-lysine; with virally co-expressed GCN5 acetyltransferase;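 active means every replicate shows inhibition of at least 40%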
# SIRT5 inh: SIRT5 desuccinylase inhibitors, primary screen, biochemical, fluorescence imaging, single point, set 5; NAD-dependent protein deacylase sirtuin-5, mitochondrial (Homo sapiens), Q9NXA8; Purified SirT5, succinyl-peptide AMC, trypsin-coupled fluorescence; inhibition, % at 15 µM; 1.1% of 330,000 active; AID 652115, 2013; in the data active means inhibition above about 15%
# ERAP1 inh: human ERAP1 aminopeptidase inhibitors, primary screen, biochemical, single point, plate reader | recombinant ERAP1, Leu-AMC fluorescence, 60 min | 0.15% of 340,000 active | inhibition, % at 10.7 µM | AID 652197, 2013;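 active means mean replicate inhibition of at least 30%, or all replicates individually reaching that 30% level; inactive means mean below 30% and not every replicate reaching it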
# Target sequence (Q9NZ08 whole entry, looked up): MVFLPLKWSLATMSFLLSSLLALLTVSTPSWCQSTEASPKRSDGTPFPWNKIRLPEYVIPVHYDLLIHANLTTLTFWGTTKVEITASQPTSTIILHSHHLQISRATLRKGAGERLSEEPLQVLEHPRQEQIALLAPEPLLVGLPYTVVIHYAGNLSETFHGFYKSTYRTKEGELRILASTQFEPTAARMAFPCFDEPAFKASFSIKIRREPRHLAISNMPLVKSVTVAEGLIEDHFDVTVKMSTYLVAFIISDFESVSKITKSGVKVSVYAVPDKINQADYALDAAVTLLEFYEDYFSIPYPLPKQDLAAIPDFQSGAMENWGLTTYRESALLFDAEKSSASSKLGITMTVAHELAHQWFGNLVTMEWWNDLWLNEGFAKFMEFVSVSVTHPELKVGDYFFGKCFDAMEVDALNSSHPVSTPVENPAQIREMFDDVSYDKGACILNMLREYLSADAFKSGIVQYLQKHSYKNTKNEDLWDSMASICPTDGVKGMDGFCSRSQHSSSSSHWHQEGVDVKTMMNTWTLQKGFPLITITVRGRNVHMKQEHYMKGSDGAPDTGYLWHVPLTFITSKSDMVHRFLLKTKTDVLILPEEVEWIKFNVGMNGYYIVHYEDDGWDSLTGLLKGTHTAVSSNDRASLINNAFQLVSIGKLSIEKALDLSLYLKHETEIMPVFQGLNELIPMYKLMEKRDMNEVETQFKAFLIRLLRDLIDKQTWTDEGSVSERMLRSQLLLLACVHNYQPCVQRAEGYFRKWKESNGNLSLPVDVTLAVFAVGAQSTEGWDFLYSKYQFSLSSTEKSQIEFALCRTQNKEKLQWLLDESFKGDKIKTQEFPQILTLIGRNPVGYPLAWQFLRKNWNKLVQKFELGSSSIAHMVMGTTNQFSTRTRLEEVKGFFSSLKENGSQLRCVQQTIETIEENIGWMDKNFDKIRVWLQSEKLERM
# FGF22 binding-1: binders of human FGF22 protein, primary screen, FGF22 synaptogenesis inhibitor project, biophysical, thermal shift, single point; AID 651658, 2012; recombinant FGF22 thermal shift, SYPRO orange fluorescence; percent of sucrose octasulfate shift, DMSO zero; Fibroblast growth factor 22 (Homo sapiens), Q9HCT0; 1.5% of 340,000 active; activity (Tm shift, normalised), % at 9.99 µM;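 active means mean Tm shift, scaled 0 neutral to 100 positive control, at about 1.3% or above, every replicate too, limit read from the data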
# FN deposit inh: inhibitors of fibronectin matrix deposition, primary screen, AH1F cells, Alexa488-fibronectin fluorescence, plate reader; AID 743247, 2014; AH1F fibroblasts, overnight; inhibition, % at 12.6 µM; 0.086% of 350,000 active;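 active means mean inhibition across replicates of 30% or more, regardless of how many single replicates reach that level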
#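 Material: AH1F fibroblast monolayer depositing Alexa488-labelled fibronectin into matrix / Amount: 10000 AH1F cells per well / Signal: fluorescence 485/525 nm / Medium: DMEM, 2% serum / Compound: single dose, pinned / Incubation: 1 h cell adhesion before compound, then overnight fibronectin incubation / Reagent: Alexa488-FN, 24 nM final / Read-out: inhibition of fibronectin deposition signal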
# FGF22 binding-2: binders of human FGF22 protein, dose response, FGF22 synaptogenesis inhibitor project, biophysical, thermal shift, cherry-pick retest. shares compounds with FGF22 binding-1. recombinant FGF22 thermal shift, SYPRO orange fluorescence. thermal shift activity, °C (ΔTm) at 38 µM. 2% of 1,000 active;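 active means fitted rise in melting shift crosses a set limit at or below the top valid dose tested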
# SYPRO no-protein: compound-only thermal shift signal without protein, dose response, artefact control for FGF22 binder project, biochemical, cherry-picked samples, RT-PCR instrument; 2% of 1,000 active; shares compounds with FGF22 binding-1; compound-only SYPRO orange thermal shift counter-screen, no protein; AC50, µM (series often up to 38 µM);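 active means rising signal whose fitted curve reaches the 0.54 level within the top valid dose, showing a melting point, actives reach about 13 µM in these data; inactive means the rest, including activity in the opposite direction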; further: value is where the raw curve crosses a fixed level and not half-maximal
# Numbers stand for hits; 0 = inactive; - = no result given.
SMILES,PGC1a acetyl inh,SIRT5 inh,ERAP1 inh,FGF22 binding-1,FN deposit inh,FGF22 binding-2,SYPRO no-protein
CCN1CCn2c3c(c4cc(Cl)ccc42)CCCC31 (stereo not given),0,-,-,-,0,-,-
Nc1nc(-c2cccnc2)nn1C(=O)c1ccc(F)cc1,0,0,0,1.7,0,0,0
Cc1[nH]c2ccccc2c1C(=O)C(=O)NCCOc1ccccc1,0,0,0,17,-,0,0
CCCN1[C@@H]2Cn3c(ccc(/C=C/c4ccccc4)c3=O)[C@H]1[C@@H](C(=O)NCC1CC1)[C@@H]2CO,-,0,0,0,-,-,-
C[C@@H]1CN([C@H](C)CO)C(=O)c2cc(NC(=O)NC3CCCCC3)ccc2O[C@@H](C)CCCCO[C@H]1CN(C)Cc1ccncc1,0,0,0,0,0,-,-
Cc1ccccc1S(=O)(=O)NCC[C@@H]1CC[C@@H](NC(=O)Nc2cccc(Cl)c2)[C@@H](CO)O1,0,0,0,1.3,0,0,0
O=C(CCN1CCCCC1)N[C@@H]1CC[C@H](CCNS(=O)(=O)c2ccc(F)cc2)O[C@H]1CO,0,0,0,1.7,-,0,0
CCC(=O)N1CCC2(CC1)CN(C(=O)NC1CCCC1)[C@@H](CO)c1c2c2ccc(OC)cc2n1C,0,-,-,0,-,-,-
C[C@@H]1CCCCO[C@@H](CN(C)Cc2ccc(C(F)(F)F)cc2)[C@H](C)CN([C@@H](C)CO)C(=O)c2cc(NC(=O)CCCN(C)C)ccc2O1,-,0,0,0,-,-,-
O=C(N[C@H]1C=C[C@H](CC(=O)N2CCCCC2)O[C@H]1CO)c1cccc(F)c1,0,0,0,1.5,-,-,0
Cc1cccc(-c2ccc([C@H]3[C@H](CO)N4C(=O)CN(C(=O)c5ccccc5)C[C@@H]34)cc2)c1,0,0,0,-,-,-,-
COc1ccc(N(C)S(=O)(=O)c2cccc(C(=O)Nc3ccc(N4CCOCC4)cc3)c2)cc1,0,0,0,2.3,0,0,0
CCN1/C(=C\c2ccc3cc(C)ccc3[n+]2CC)Sc2cc(C)c(C)cc21,-,0,0,0,0,-,-
C/C=C/c1ccc2c(c1)O[C@@H](CN(C)Cc1ccccc1F)[C@@H](C)CN([C@H](C)CO)S2(=O)=O,0,0,0,0,-,-,-
C[C@@H]1CCCCO[C@@H](CN(C)C(=O)Nc2ccc(C(F)(F)F)cc2)[C@H](C)CN([C@H](C)CO)C(=O)c2cc(NS(=O)(=O)c3ccc(F)cc3)ccc2O1,0,0,0,0,0,-,-
CC(C)NC(=O)N1C[C@H]2[C@@H](c3ccccc31)[C@H](CO)N2C(=O)c1cccnc1,0,0,-,1.3,-,0,0
O=C(O)c1ccc(C=NNC(=O)c2ccccc2NS(=O)(=O)c2cccs2)cc1,0,0,0,-,0,-,-
CC(C)c1ccc(NC2CCCN(C(=O)c3cc(C(C)C)[nH]n3)C2)cc1 (stereo not given),0,0,0,28,0,0,0
COc1cc([N+](=O)[O-])ccc1NC(=O)Nc1ccc2c(c1)OCCO2,-,0,0,1.7,0,0,0
C[C@H](CO)N1C[C@H](C)[C@H](CN(C)C(=O)Nc2ccc3c(c2)OCO3)Oc2cc(C3=CCCC3)ccc2S1(=O)=O,0,0,0,1.8,0,0,0
COc1ccc(Cc2nnc(NS(=O)(=O)c3ccccc3)s2)cc1,0,0,0,26,0,0,0
C[C@@H]1CN([C@@H](C)CO)S(=O)(=O)c2ccc(C3=CCCCC3)cc2O[C@H]1CN(C)C(=O)Nc1ccc2c(c1)OCO2,0,0,0,0,-,-,-
C[C@H]1CCCCO[C@H](CN(C)Cc2ccncc2)[C@@H](C)CN([C@@H](C)CO)C(=O)c2cc(NC(=O)c3ccncc3)ccc2O1,0,0,0,1.2,0,0,0
CN1CCN(C(=O)C[C@@H]2CC[C@H]3[C@@H](COC[C@H](O)CN3CC3CCCCC3)O2)CC1,0,0,0,24,-,0,0
C[C@H]1CN([C@@H](C)CO)C(=O)c2cc(NC(=O)Nc3ccc4c(c3)OCO4)ccc2O[C@@H]1CN(C)S(C)(=O)=O,0,-,-,-,-,-,-
SMILES,PGC1a acetyl inh,SIRT5 inh,ERAP1 inh,FGF22 binding-1,FN deposit inh,FGF22 binding-2,SYPRO no-protein
CCOc1ccc(C(=O)NCCc2cnc[nH]2)cc1,0,0,0,0,0,-,-
COc1ccc(Cn2nnnc2CN(Cc2cc3cccc(C)c3[nH]c2=O)C2CCCC2)cc1,0,0,0,0,-,-,-
CNC(=O)C[C@H]1CC[C@@H]2[C@@H](COc3ccc(NC(=O)c4ccc(C(F)(F)F)cc4)cc3C(=O)N2C)O1,0,-,-,0,0,-,-
CC1C(=O)Nc2ccc(S(=O)(=O)NCCc3ccc(Cl)cc3)cc2NC1=O (stereo not given),-,0,0,1.6,0,0,0
CC(C)NC(=O)Nc1ccc2c(c1)C(=O)N([C@@H](C)CO)C[C@@H](C)[C@H](CN(C)C(=O)Cc1ccccc1)OCCCC[C@@H](C)O2,0,0,0,0,0,-,-
COc1cccc(C(=O)Nc2cccc(NC(=O)c3cccs3)c2)c1,0,0,0,1.9,0,0,0
C[C@H](CO)N1C[C@H](C)[C@@H](CN(C)S(C)(=O)=O)Oc2cc(-c3ccc(F)cc3)ccc2S1(=O)=O,0,-,-,-,0,-,-
COc1ccc(CC(=O)OCC(=O)Nc2ccc(Cl)c(S(=O)(=O)N(C)C)c2)cc1,0,0,0,0,0,-,-
C/C(CC(=O)Nc1ccc2c(c1)OCCO2)=N\NC(=O)COc1ccc(C)cc1Br,0,0,0,2.9,0,0,0
O=C(NCCN1CCOCC1)/C(=C\c1ccccc1Cl)NC(=O)c1ccccc1,-,0,0,0,0,-,-
O=C(Nc1ccsc1C(=O)O)c1cccc(C(F)(F)F)c1,-,0,0,1.5,0,0,0
COc1ccc(C(=O)Nc2ccccc2N2CCOCC2)cc1S(=O)(=O)N1CCOCC1,0,0,0,21,0,0,0
C[C@@H]1CN([C@H](C)CO)C(=O)c2cc(NS(C)(=O)=O)ccc2O[C@@H](C)CCCCO[C@H]1CN(C)Cc1ccncc1,0,0,0,1.7,-,0,0
COc1ccc(C(=O)NNC(=S)NC(=O)c2ccc(F)cc2)cc1Br,0,0,0,0,0,-,-
O=C(Nc1ccc(C(F)(F)F)cc1)N[C@@H]1CC[C@H](CC(=O)N2CCCCC2)O[C@@H]1CO,0,0,0,0,0,-,-
CC(C)CC#Cc1ccc2c(c1)O[C@H](CN(C)C(=O)Cc1cccnc1)[C@H](C)CN([C@H](C)CO)S2(=O)=O,0,0,0,0,0,-,-
